Hits are enriched below; roughly 3.8% of the tested compounds scored in any of these assays.
GPR7 antagonist: GPR7 receptor antagonists, primary screen, cell-based, fluorescence, single concentration; Neuropeptides B/W receptor type 1 (Homo sapiens), P48145; GPR7-expressing cells, fluorescence antagonist assay; inhibition, % at 4.4 µM; hit rate 1.1% among 290,000; AID 1861, 2009; in the data active means inhibition above about 16%, passing the limit was not always enough;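 further: cells stimulated with the agonist NPW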
OX1R antag-1: antagonists of human orexin 1 receptor (OX1R); Orexin/Hypocretin receptor type 1 (Homo sapiens), O43613; OX1R-expressing cells, FRET antagonist read-out; inhibition, % at 6.6 µM; hit rate 1.8% among 330,000; AID 485270, 2010; in the data active means inhibition mostly above about 38%, no sharp cut-off; inactive means mostly below about 40%
Target sequence (O43613 whole entry, looked up): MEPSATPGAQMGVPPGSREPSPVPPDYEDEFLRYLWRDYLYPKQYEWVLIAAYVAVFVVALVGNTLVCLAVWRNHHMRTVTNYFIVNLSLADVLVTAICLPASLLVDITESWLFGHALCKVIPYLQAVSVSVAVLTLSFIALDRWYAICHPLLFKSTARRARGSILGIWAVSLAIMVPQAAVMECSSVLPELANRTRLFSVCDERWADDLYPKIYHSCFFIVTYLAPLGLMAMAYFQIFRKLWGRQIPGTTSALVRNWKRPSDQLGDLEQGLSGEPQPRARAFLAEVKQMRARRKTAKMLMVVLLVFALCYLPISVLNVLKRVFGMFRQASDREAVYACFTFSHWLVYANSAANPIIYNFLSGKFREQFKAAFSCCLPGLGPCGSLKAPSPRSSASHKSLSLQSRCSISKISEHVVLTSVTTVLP
OX1R antag-2: OX1R (HCRTR1) antagonists, primary screen, fluorescence, CHO/OX1R cells, Fluo-8 calcium, orexin A | AID 434989, 2010 | inhibition, % at 5 µM | hit rate 0.43% among 330,000 | Fluo-8 calcium fluorescence;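 active means inhibition above its plate's threshold, mean inhibition of all tested compounds on the plate plus 3 SD, cut at about 37% in these data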
MPTP block: mitochondrial permeability transition pore inhibitors, primary screen, biochemical, isolated mouse mitochondria, absorbance; Ca2+ swelling absorbance, 30 min; inhibition, % at 10 µM; hit rate 1.4% among 360,000; AID 602449, 2012;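 active means inhibition of 50% or more, scaled per plate between neutral and stimulator controls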
CHO parental Ca: ATP-evoked calcium signal inhibitors, parental CHO, primary screen, counter-screen for OX1R antagonist project, cell-based, fluorescence, Fluo-8 calcium dye | inhibition, % at 5.6 µM | parental CHO-K1, ATP-induced calcium, Fluo-8 fluorescence | hit rate 0.63% among 330,000 | AID 463079, 2010;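 active means inhibition above that plate's mean sample inhibition plus 3 SD, cut at about 26% in these data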
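Assay system: parental CHO cells; Read-out basis: percent inhibition of ATP-evoked calcium rise, normalized to controls; Benchmarks: ATP and no-ATP DMSO wells; Compound dosing: single nominal dose of 5.6 µM per compound; Signal: Fluo-8 calcium dye fluorescence; Also added: ATP as calcium-mobilizing challenge; Repeats: singlicate.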
MPTP counter: fluorescence retest of MPTP screen hits in isolated mitochondria, single concentration. membrane potential, Rhodamine 123 fluorescence. inhibition, % at 10 µM. AID 624504, 2012. shares compounds with MPTP block. hit rate 78% among 5,000; in the data active means inhibition above about 22%
MPTP abs DR: mitochondrial permeability transition pore inhibitors, dose response, biochemical, absorbance, uHTS hits | shares compounds with MPTP block | isolated mitochondria swelling | IC50, µM | hit rate 58% among 780; in the data active means IC50 below about 20 µM
MPTP cs DR: fluorescent counter-screen in isolated mitochondria, dose response, counter-screen for MPTP inhibitor project, biochemical, fluorescence, uHTS hits. shares compounds with MPTP block. isolated mitochondria counterscreen, fluorescence read-out. IC50, µM. hit rate 49% among 780; in the data active means IC50 below about 80 µM
Hits are given with their value; n = inactive; x = no result shown.

SMILES | GPR7 antagonist | OX1R antag-1 | OX1R antag-2 | MPTP block | CHO parental Ca | MPTP counter | others
COCCN(C(=S)Nc1cccc(C)c1)C(C)c1cccnc1 (configuration not stated) | n | n | n | n | n | x
Cc1ccc(-n2cc3c(-c4cccc(Br)c4)nnc(C)c3n2)cc1 | n | n | n | 54 | n | n | MPTP abs DR=n;MPTP cs DR=29
CC1Oc2ccccc2N(CC(=O)N2CCCC2)C1=O (configuration not stated) | n | n | n | n | n | x
O=C(Nc1ccc(OC(F)(F)F)cc1)Oc1ccccc1N1CCOCC1 | n | n | n | 88 | n | 82
Cc1ccccc1Cn1c(C)nc2ccccc21 | n | n | n | 101 | 41 | 89
Cc1ccc(Nc2nc(N)nc(CSc3nc4ccccc4s3)n2)cc1 | n | n | n | n | n | x
CCOc1ccc(Nc2nc(Cc3nnc(SCC(=O)c4ccc(C)c(C)c4)o3)cs2)cc1 | n | n | n | 83.0 | 29.0 | 74.1
Cc1cc(N2CCN(C)CC2)ccc1NC(=O)c1cccc(S(=O)(=O)N2CCc3ccccc3C2)c1 | n | n | n | 92 | n | n
O=C(CSc1nc(-c2ccccc2)nn1C(=O)c1ccccc1)Nc1cccc([N+](=O)[O-])c1 | n | n | n | 50.5 | n | 47.2
C=CCn1c(C)cc(C(=O)COC(=O)CNC(=O)c2ccccc2)c1C | n | n | n | n | n | x
CC(=O)c1ccc(OCc2cc(C(=O)N3CCC(c4ccncc4)CC3)no2)cc1 | n | n | n | 96 | n | 87
CN(C)/C=N/N(C)c1ncccc1[N+](=O)[O-] | n | n | n | n | n | x
Cc1ccc(S(=O)(=O)Nc2cc(Cl)c(O)cc2C)cc1 | n | n | n | 64.8 | n | n | MPTP abs DR=15.1;MPTP cs DR=23.3
CC(C)Oc1ccc(C(CC(=O)O)n2cnnn2)cc1 (configuration not stated) | n | n | n | n | n | x
COc1ccc(-c2nc(-c3ccccc3)nc(N3CCN(C)CC3)c2C#N)cc1 | n | n | n | n | n | x
O=C(O)CN1C(=O)/C(=C\C(Br)=C\c2ccccc2)SC1=S | n | n | n | n | n | x
CCOC(=O)c1ccc(Nc2ncnc3nc[nH]c23)cc1 | n | n | n | n | n | x
Nc1nc(CSC(=S)N2CCN(c3ccccc3)CC2)nc(Nc2ccc(F)cc2)n1 | n | n | n | n | n | x
CC(=O)Nc1ccc(NC(=O)c2ccc(COc3ccccc3Br)o2)cc1 | n | x | x | n | x | x
COC(=O)c1cc(NC(=O)c2cc(-c3ccc(Cl)cc3)oc2C(F)(F)F)ccc1N1CCOCC1 | n | n | n | 75.8 | n | 79.9
COc1ccc(Cc2n[nH]c(=S)n2NC(=O)Nc2ccc(Cl)c(Cl)c2)cc1 | n | 58.4 | n | 92.2 | 52.4 | 90.2
Cc1ccccc1-c1nc(CN2CCC(C(=O)NC3CCN(Cc4ccccc4)CC3)CC2)c(C)o1 | n | n | n | 67.9 | n | n | MPTP abs DR=n;MPTP cs DR=75.1
COCCn1c(C)cc(C(=O)CSc2nc3ccccc3c(=O)[nH]2)c1C | n | n | n | 64.4 | n | n | MPTP abs DR=n;MPTP cs DR=44.7
O=C(NCc1n[nH]c(=S)n1-c1cccc(Cl)c1)c1ccc(S(=O)(=O)N2CCCCC2)cc1 | n | n | n | n | n | x
CCOc1ccccc1OCCCOc1ccc([N+](=O)[O-])cc1Cl | n | n | n | n | n | x
SMILES | GPR7 antagonist | OX1R antag-1 | OX1R antag-2 | MPTP block | CHO parental Ca | MPTP counter | others
O=C(Nc1ccccc1)Nc1nnc(/C=C/c2ccccc2Cl)s1 | n | n | n | 86 | n | 43
CCn1c(SCc2ccccc2)nnc1-c1cccs1 | n | n | n | n | n | x
CCCCNCCOCCOc1ccccc1-c1ccccc1 | n | n | n | 82.9 | n | n | MPTP abs DR=n;MPTP cs DR=n
CCC(O)(CC)C(=O)N/N=C/c1cc(Br)cc(Br)c1O | n | n | n | 83.1 | n | 45.6
COc1cccc(C(NC(C)=O)c2nc(-c3ccc(F)c(Cl)c3)cs2)c1 (configuration not stated) | x | x | x | n | x | x
O=C(CONS(=O)(=O)c1ccc(Cl)cc1)NCCNc1ncc(C(F)(F)F)cc1Cl | n | n | n | 70 | n | 77
CC(OC(=O)c1cc(Br)ccc1O)C(=O)Nc1ccc(S(=O)(=O)N2CCCC2)cc1 (configuration not stated) | x | n | n | 87.0 | n | 90.7
O=C(Nc1ccc(OC(F)(F)F)cc1)Oc1ccccc1N1CCCCC1 | n | n | n | 82 | n | 89
O=C(Nc1nc2ccc([N+](=O)[O-])cc2s1)c1c(F)cccc1F | n | n | n | n | n | x
CCOC(=O)C1=C(COC(=O)c2cccc(NC(C)=O)c2)NC(=O)NC1C (configuration not stated) | x | n | n | n | n | x
CCOC(=O)c1ccc(NC(=S)N2CCSC2c2c(F)cc(F)cc2F)cc1 (configuration not stated) | n | n | n | n | n | x
COc1cc2c(C(=O)N3CCN(c4cccc(Cl)c4)CC3)cn(C)c(=O)c2cc1OC | n | n | n | n | n | x
O=C(CSc1nc2ccc([N+](=O)[O-])cc2[nH]1)c1ccc2ccccc2c1 | n | n | n | 99 | n | 68
N#CC(C#N)=NNc1ccc(S(=O)(=O)N2CCCC2)cc1 | n | n | n | 99 | n | 90
COc1ccc(-c2nc(-c3cccc(C)c3)nc(N3CCN(C)CC3)c2C#N)cc1 | n | n | n | 91.0 | n | n | MPTP abs DR=n;MPTP cs DR=n
S=C(NCCC1=CCCCC1)Nc1ccc(Cl)cc1 | n | n | n | 91.3 | n | 90.3
O=C(O)c1ccccc1C(=O)c1ccc2oc(=O)[nH]c2c1 | x | x | x | n | x | x
CC(C)CNC(=O)CCCc1c[nH]c2ccccc12 | n | n | n | n | n | x
Cc1ccc(O)c(-c2cc(C(F)(F)F)[nH]n2)c1 | n | n | n | 63.2 | n | 67.1
Cc1ccc(C)c(OCCC(=O)OCC(=O)Nc2cccc(S(=O)(=O)N3CCCC3)c2)c1 | x | n | n | n | n | x
CCCSc1nnc(NC(=O)Nc2ccc(C)cc2)s1 | n | n | n | 60 | n | 75
CCCCN(CCCC)S(=O)(=O)c1ccc(NC(=O)c2cccs2)cc1 | n | n | n | 85.9 | n | 72.5
Cn1c(C(=O)c2ccncc2)cc2ccccc21 | n | n | n | n | n | x
